GPR7 antagonist – GPR7 receptor antagonists, primary screen, cell-based, fluorescence, single concentration. GPR7-expressing cells, fluorescence antagonist assay. inhibition, % at 4.4 µM. 290,000 tested, 1.1% active. AID 1861, 2009. Neuropeptides B/W receptor type 1 (Homo sapiens), P48145; in the data active means inhibition above about 16%, passing the limit was not always enough;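 further: cells stimulated with the agonist NPW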
Target sequence (P48145 whole entry, looked up): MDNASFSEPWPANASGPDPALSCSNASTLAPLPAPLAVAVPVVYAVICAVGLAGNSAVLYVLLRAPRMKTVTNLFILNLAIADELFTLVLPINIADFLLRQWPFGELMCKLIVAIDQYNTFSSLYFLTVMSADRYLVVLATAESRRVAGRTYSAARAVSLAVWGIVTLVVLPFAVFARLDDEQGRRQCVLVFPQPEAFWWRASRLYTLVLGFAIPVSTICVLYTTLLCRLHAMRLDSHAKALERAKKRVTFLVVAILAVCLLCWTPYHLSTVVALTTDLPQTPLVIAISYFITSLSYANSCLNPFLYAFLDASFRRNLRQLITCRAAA
CHO parental Ca – ATP-evoked calcium signal inhibitors, parental CHO, primary screen, counter-screen for OX1R antagonist project, cell-based, fluorescence, Fluo-8 calcium dye; 330,000 tested, 0.63% active; parental CHO-K1, ATP-induced calcium, Fluo-8 fluorescence; AID 463079, 2010; inhibition, % at 5.6 µM;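 active means inhibition above that plate's mean sample inhibition plus 3 SD, cut at about 26% in these data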
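material = parental CHO cells | also added = ATP as calcium-mobilizing challenge | dosing = single point at 5.6 µM | detection = intracellular calcium via Fluo-8 no-wash fluorescent dye | read-out = % inhibition | benchmarks = low control ATP plus DMSO, high control DMSO only | repeats = one well per compound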
OX1R antag-1 – antagonists of human orexin 1 receptor (OX1R). OX1R-expressing cells, FRET antagonist read-out. inhibition, % at 6.6 µM. 330,000 tested, 1.8% active. AID 485270, 2010; in the data active means inhibition mostly above about 38%, no sharp cut-off; inactive means mostly below about 40%
OX1R antag-2 – OX1R (HCRTR1) antagonists, primary screen, fluorescence, CHO/OX1R cells, Fluo-8 calcium, orexin A | Orexin/Hypocretin receptor type 1 (Homo sapiens), O43613 | Fluo-8 calcium fluorescence | inhibition, % at 5 µM | 330,000 tested, 0.43% active | AID 434989, 2010;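 active means inhibition above its plate's threshold, mean inhibition of all tested compounds on the plate plus 3 SD, cut at about 37% in these data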
MPTP inh – mitochondrial permeability transition pore inhibitors, primary screen, biochemical, isolated mouse mitochondria, absorbance. Ca2+ swelling absorbance, 30 min. inhibition, % at 10 µM. 360,000 tested, 1.4% active;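 active means inhibition of 50% or more, scaled per plate between neutral and stimulator controls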
Hits are given with their value. Shown are actives, neighbours in structure and some others; about 3.8% of the full set was active somewhere.

What do the screens show for `COc1cc2[nH]c3c(=O)n(N)c(=O)[nH]c3c2cc1OC`?
GPR7 antagonist: inactive; CHO parental Ca: inactive; OX1R antag-1: inactive; OX1R antag-2: inactive; MPTP inh: inactive

What do the screens show for `CCCCCCCn1c(=O)c(C(=O)OC)c(N)c2ccccc21`?
GPR7 antagonist: inactive; CHO parental Ca: 58; OX1R antag-1: inactive; OX1R antag-2: 41; MPTP inh: inactive

Results for COc1ccc(S(=O)(=O)Cc2ccc(C(=O)N3CCN(c4ccc(Cl)cc4)CC3)o2)cc1 ?
GPR7 antagonist: inactive; CHO parental Ca: 41; OX1R antag-1: inactive; OX1R antag-2: inactive; MPTP inh: inactive

How did Cc1ccc(N/C(N)=N/c2nc(C)cc(N3CCCCC3)n2)c(C)c1 do in these assays?
GPR7 antagonist: 27; CHO parental Ca: inactive; OX1R antag-1: inactive; OX1R antag-2: inactive; MPTP inh: inactive

Results for Cc1cc(C)c(S(=O)(=O)N(CC(=O)N2CCCC2)C2CCCCC2)c(C)c1 ?
GPR7 antagonist: 15.6; CHO parental Ca: inactive; OX1R antag-1: inactive; OX1R antag-2: inactive; MPTP inh: inactive

Results for CCS(=O)(=O)N1Cc2ccccc2CC1C(=O)N(C)CC(=O)Nc1ccc(F)c(F)c1F (stereo not given) ?
CHO parental Ca: inactive; OX1R antag-1: inactive; OX1R antag-2: inactive; MPTP inh: inactive

What do the screens show for `COc1ccc(-c2nnc(SCc3c(C)noc3C)o2)cc1`?
GPR7 antagonist: inactive; CHO parental Ca: inactive; OX1R antag-1: inactive; OX1R antag-2: inactive; MPTP inh: inactive

How did CCOC(=O)c1[nH]cnc1C(=O)Nc1cccc(Cl)c1 do in these assays?
GPR7 antagonist: inactive; CHO parental Ca: inactive; OX1R antag-1: inactive; OX1R antag-2: inactive; MPTP inh: inactive

How did O=C(NC1=C(Nc2ccc(Cl)cc2)C(=O)c2ccccc2C1=O)c1ccccc1 do in these assays?
GPR7 antagonist: inactive; CHO parental Ca: inactive; OX1R antag-1: inactive; OX1R antag-2: inactive; MPTP inh: inactive

Results for CCOc1ccccc1N(CC(=O)NCCc1ccc(OC)c(OC)c1)S(=O)(=O)c1ccccc1 ?
GPR7 antagonist: inactive; CHO parental Ca: inactive; OX1R antag-1: 76; OX1R antag-2: inactive; MPTP inh: inactive

How did Cc1c(Br)cccc1NC(=O)C1(C)CCN1C(C)C (stereo not given) do in these assays?
MPTP inh: inactive

What do the screens show for `O=C(CSc1nnc2ccc(-c3ccncc3)nn12)c1cccs1`?
GPR7 antagonist: inactive; CHO parental Ca: inactive; OX1R antag-1: 44; OX1R antag-2: inactive; MPTP inh: inactive

What do the screens show for `COc1ccc(Cn2nnnc2CN(Cc2cc3ccc(C)cc3[nH]c2=O)C2CCCC2)cc1`?
GPR7 antagonist: inactive; CHO parental Ca: inactive; OX1R antag-1: 43; OX1R antag-2: inactive; MPTP inh: inactive

What do the screens show for `O=C(CNCc1ccccc1)Nc1ccc(Cl)cc1`?
GPR7 antagonist: inactive; CHO parental Ca: inactive; OX1R antag-1: inactive; OX1R antag-2: inactive; MPTP inh: inactive

How did COc1cc(C(=O)N2Cc3cc4ccccc4nc3C2C)cc(OC)c1OC (stereo not given) do in these assays?
MPTP inh: inactive

Results for CCOC(=O)C1CCN(C(=O)COc2cc(C)c(Br)cc2C)CC1 ?
GPR7 antagonist: inactive; CHO parental Ca: 54; OX1R antag-1: inactive; OX1R antag-2: 50; MPTP inh: inactive

What do the screens show for `O=C(COC(=O)c1cc(Cl)ccc1[N+](=O)[O-])NCc1ccc(Cl)cc1Cl`?
GPR7 antagonist: inactive; CHO parental Ca: inactive; OX1R antag-1: inactive; OX1R antag-2: inactive; MPTP inh: inactive

How did COc1cc(C(=O)Nc2nc(-c3cccs3)cs2)cc(OC)c1OC do in these assays?
GPR7 antagonist: inactive; CHO parental Ca: inactive; OX1R antag-1: 49; OX1R antag-2: inactive; MPTP inh: inactive

What do the screens show for `Cc1cc(C(=O)N2CCCC(CO)(Cc3ccc(F)cc3F)C2)nn1C` (stereo not given)?
MPTP inh: inactive

Results for O=C(N/C=C/n1cnc2cc(C(F)(F)F)ccc21)c1ccccc1 ?
GPR7 antagonist: inactive; CHO parental Ca: 50.6; OX1R antag-1: inactive; OX1R antag-2: inactive; MPTP inh: inactive

Results for O=C(Nc1ccc(C2SCCS2)cc1)c1ccccc1 ?
GPR7 antagonist: inactive; CHO parental Ca: inactive; OX1R antag-1: inactive; OX1R antag-2: inactive; MPTP inh: inactive

What do the screens show for `Cc1ccc(-c2noc(CN(C(=O)c3ccc4c(c3)OCO4)C(C)C)n2)cc1`?
GPR7 antagonist: inactive; CHO parental Ca: inactive; OX1R antag-1: inactive; OX1R antag-2: inactive; MPTP inh: inactive

How did CCc1ccc([C@@H]2CC=C(C(=O)O)[C@H](c3ccc(C(C)(C)C)cc3)N2S(=O)(=O)c2ccc(C)cc2)cc1 do in these assays?
CHO parental Ca: 69.7; OX1R antag-1: inactive; OX1R antag-2: inactive; MPTP inh: inactive

What do the screens show for `O=C(CCl)Nc1cccc(S(=O)(=O)N2CCCCCC2)c1`?
GPR7 antagonist: inactive; CHO parental Ca: inactive; OX1R antag-1: inactive; OX1R antag-2: inactive; MPTP inh: inactive

What do the screens show for `O=C(CNCc1cccs1)Nc1ccc(N2CCCCCC2)cc1`?
GPR7 antagonist: inactive; CHO parental Ca: inactive; OX1R antag-1: inactive; OX1R antag-2: inactive; MPTP inh: inactive

Results for COc1ccc(Cn2c(-c3ccc(OC)cc3)nc3ccccc32)cc1 ?
GPR7 antagonist: inactive; CHO parental Ca: inactive; OX1R antag-1: inactive; OX1R antag-2: inactive; MPTP inh: inactive

What do the screens show for `Cc1nn(S(=O)(=O)c2cccs2)c(C)c1Sc1ccc([N+](=O)[O-])cc1`?
GPR7 antagonist: inactive; CHO parental Ca: 41; OX1R antag-1: inactive; OX1R antag-2: inactive; MPTP inh: inactive

How did O=C(Cc1cccs1)NCCSc1c(-c2ccc(Cl)cc2)[nH]c2ccccc12 do in these assays?
GPR7 antagonist: 19.2; CHO parental Ca: inactive; OX1R antag-1: inactive; OX1R antag-2: inactive; MPTP inh: inactive

Results for CCOC(=O)CCC(=O)Nc1ccc(S(=O)(=O)N2CCc3ccccc32)cc1 ?
GPR7 antagonist: inactive; CHO parental Ca: inactive; OX1R antag-1: inactive; OX1R antag-2: inactive; MPTP inh: inactive

Results for Cc1occc1-c1nnc(-c2cc([N+](=O)[O-])cc([N+](=O)[O-])c2)o1 ?
GPR7 antagonist: inactive; CHO parental Ca: inactive; OX1R antag-1: 59; OX1R antag-2: inactive; MPTP inh: inactive

How did N=c1c(C(=O)NC2CCCCC2)cc2c(=O)n3ccccc3nc2n1Cc1ccco1 do in these assays?
GPR7 antagonist: inactive; CHO parental Ca: inactive; OX1R antag-1: inactive; OX1R antag-2: inactive; MPTP inh: inactive

How did Cc1cccc(NC2=C(NC(=O)c3ccccc3)C(=O)c3ccccc3C2=O)c1 do in these assays?
GPR7 antagonist: inactive; CHO parental Ca: inactive; OX1R antag-1: 75.0; OX1R antag-2: inactive; MPTP inh: inactive
